Results from different studies.
Lines come from different studies, so protocols differ. Values after ≈ are worked out from the molar mass of the structure shown.

O=C1NC(=S)N/C1=C\c1c2ccccc2c(-c2ccc(N(c3ccccc3)c3ccccc3)cc2)c2ccccc12
MIC (Bacillus cereus; microbial growth, broth dilution; ATCC10876): > 1000 µg/mL

COc1c(N2C[C@@H]3CCCN[C@@H]3C2)c(F)cc2c(=O)c(C(=O)O)cn(C3CC3)c12
MIC90 (Salmonella enterica; microbial growth; ATCC13311 TYPHIMURIUM): 0.49 µg/mL (≈ 1.22 µM)

O=c1cc(-c2ccc(O)c(O)c2)oc2cc(O)cc(O)c12
inhibition (Helicobacter pylori; microbial growth, broth dilution; 0.98 µg/mL): 73.2%

CO/N=C(\C(=O)N[C@@H]1C(=O)N2C(C(=O)O)=C(CSc3nc(=O)c(=O)[nH]n3C)CS[C@H]12)c1csc(N)n1
MIC (Salmonella enterica; microbial growth; 20 h, pH 7): 0.0625 µg/mL (≈ 0.113 µM)

COc1ccc(-c2cc(=O)c3c(O)cc(O[C@@H]4O[C@H](CO)[C@@H](O)[C@H](O)[C@H]4O)cc3o2)cc1O
inhibition (Helicobacter pylori; microbial growth, broth dilution; 62.5 µg/mL): 100%

O=C1NC(=S)S/C1=C\c1ccc(-c2ccc(N(c3ccccc3)c3ccccc3)cc2)c2ccccc12
MBC (Bacillus cereus; microbial killing, broth dilution; ATCC10876): > 1000 µg/mL

CS(=O)(=O)c1ccc([C@@H](O)[C@@H](CF)NC(=O)C(Cl)Cl)cc1
MIC (Salmonella enterica; microbial growth; ENTERITIDIS; 20 h, pH 7): 4 µg/mL (≈ 11.2 µM)

CC1(C)S[C@@H]2[C@H](NC(=O)[C@H](N)c3ccccc3)C(=O)N2[C@H]1C(=O)O
inhibition (Salmonella enterica; microbial growth, agar dilution; ATCC13311 TYPHIMURIUM; 26.93 µM): 100%

Cc1cc(NS(=O)(=O)c2ccc(N)cc2)no1
MIC (Salmonella enterica; microbial growth; ENTERITIDIS; 20 h, pH 7): 64 µg/mL (≈ 253 µM)

CNC1=C([N+](=O)[O-])C2(C(=O)Nc3ccccc32)C2=C(O1)C(=O)c1ccccc1C2=O (stereo not shown)
MBC (Salmonella enterica; microbial killing; TYPHIMURIUM): ≤ 1000 µg/mL

COC(=O)c1ccc(O)cc1
inhibition (Helicobacter pylori; microbial growth, broth dilution; 125 µg/mL): 100%

CCn1cc(C(=O)O)c(=O)c2ccc(C)nc21
MIC (Salmonella enterica; microbial growth; 20 h, pH 7): 2 µg/mL (≈ 8.61 µM)

O=C1NC(=S)N/C1=C\c1ccc(-c2ccc(N(c3ccccc3)c3ccccc3)cc2)cc1
MBC (Bacillus cereus; microbial killing, broth dilution; ATCC10876): > 1000 µg/mL

O=C(O)c1ccc(O)cc1
inhibition (Helicobacter pylori; microbial growth, broth dilution; 31.25 µg/mL): 100%

CN(C)[C@@H]1C(O)=C(C(N)=O)C(=O)[C@@]2(O)C(O)=C3C(=O)c4c(O)cccc4[C@@](C)(O)[C@H]3C[C@@H]12
MIC (Salmonella enterica; microbial growth; F98, TYPHIMURIUM; 20 h, pH 7): 1 µg/mL (≈ 2.25 µM)

O=C(O)CN1C(=O)/C(=C/c2c3ccccc3c(-c3ccc(N(c4ccccc4)c4ccccc4)cc3)c3ccccc23)SC1=S
MIC (Bacillus cereus; microbial growth, broth dilution; ATCC10876): > 1000 µg/mL

[H]/N=C(/N)N[C@H]1[C@H](O)[C@@H](O)[C@H](O[C@@H]2O[C@@H](C)[C@](O)(C=O)[C@H]2O[C@@H]2O[C@@H](CO)[C@H](O)[C@@H](O)[C@@H]2NC)[C@@H](N/C(N)=N\[H])[C@@H]1O
MIC (Salmonella enterica; microbial growth; 20 h, pH 7.2): 8 µg/mL (≈ 13.8 µM)

COc1cc([C@H]2OC[C@H]3[C@@H]2CO[C@@H]3c2cc(OC)c(O)c(OC)c2)cc(OC)c1O
inhibition (Helicobacter pylori; microbial growth, broth dilution; 31.25 µg/mL): 100%

O=C(N[C@H](CO)[C@H](O)c1ccc([N+](=O)[O-])cc1)C(Cl)Cl
MIC90 (Salmonella enterica; microbial growth; ATCC13311 TYPHIMURIUM): 0.98 µg/mL (≈ 3.03 µM)

O=C(O)CN1C(=O)/C(=C/c2ccc(-c3ccc(N(c4ccccc4)c4ccccc4)cc3)cc2)SC1=S
MBC (Bacillus cereus; microbial killing, broth dilution; ATCC10876): 31.3 µg/mL (≈ 59.9 µM)

CCN1CCN(c2cc3c(cc2F)c(=O)c(C(=O)O)cn3C2CC2)CC1
MIC (Salmonella enterica; microbial growth; ENTERITIDIS; 20 h, pH 5.5): 0.25 µg/mL (≈ 0.696 µM)

O=C1NC(=S)S/C1=C\c1c2ccccc2c(-c2ccc(N(c3ccccc3)c3ccccc3)cc2)c2ccccc12
MIC (Bacillus cereus; microbial growth, broth dilution; ATCC10876): > 1000 µg/mL

O=C(O)c1cn(C2CC2)c2cc(N3CCNCC3)c(F)cc2c1=O
MIC (Salmonella enterica; microbial growth; ENTERITIDIS; 20 h, pH 7): 0.0156 µg/mL (≈ 0.0471 µM)

O=C(O)CN1C(=O)/C(=C/c2ccc(-c3ccc(N(c4ccccc4)c4ccccc4)cc3)c3ccccc23)NC1=S
MBC (Bacillus cereus; microbial killing, broth dilution; ATCC10876): > 1000 µg/mL

O=c1cc(-c2ccc(O)cc2)oc2cc(O)cc(O)c12
inhibition (Helicobacter pylori; microbial growth, broth dilution; 125 µg/mL): 100%
